From PubChem BioAssay
Active and inactive are the calls of the source.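 Rule for the calls, unless noted: active = mean duplicate potentiation above the buffer control mean plus 5 SD of buffer wells; inactive = the rest.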

What was measured:
[1] = nonspecific flux increase, KCNQ1-free cells – parental CHO cells, counter-screen for KCNQ1 potentiator project (AID 493006;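 active = duplicate-averaged activation above buffer control mean plus 5 SD of those controls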;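 for activation: fluorescence ratio of max minus min over baseline after K+ and Tl+ depolarization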); conditions: parental CHO-K1 cells, FluxOR thallium flux, at 10 µM; hits give high values
In short: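 Benchmarks – buffer and R-L3 controls · Assay system – untransfected host CHO-K1 cells with FluxOR thallium dye · Measure – fluorescence change ratio scaled 0% buffer, 100% R-L3 · Technique – kinetic thallium-flux fluorescence · Timing – overnight 37 °C plating, 90 min RT dye, 20 min compound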

[2] = molecular target: Potassium voltage-gated channel subfamily KQT member 1 (Homo sapiens) (UniProt P51787); assay: enhancement of KCNQ1 channel thallium flux – FluxOR thallium flux, CHO cells, duplicates, confirmation (AID 493007;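 active = potentiation averaged over duplicate wells exceeding buffer-only control mean by more than 3 SD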;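 for outcome: cells depolarized by a potassium plus thallium sulfate stimulus after compound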); conditions: KCNQ1 cell line, FluxOR thallium flux fluorescence, at 10 µM; hits give high values, % of reference activator effect, buffer zero
In short: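 Material: CHO cells stably expressing the KCNQ1 potassium channel / Times: dye 90 min then compound 20 min, both at room temperature / Detection: kinetic thallium influx fluorescence with FluxOR dye, 10 s baseline, 110 s post-stimulus / Benchmarks: buffer-only wells as 0% and R-L3 activator as 100% / Replicates: each compound tested in duplicate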

[3] = molecular target: Potassium voltage-gated channel subfamily KQT member 2 (Rattus norvegicus) (UniProt O88943); assay: KCNQ2 thallium flux enhancement – KCNQ2-CHO-K1 cells, selectivity assay for KCNQ1 potentiator project (AID 493009); conditions: FluxOR thallium flux fluorescence, at 10 µM; hits give high values, scaled: buffer 0, activator control 100;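 note: assay conditions were tuned for KCNQ1 rather than KCNQ2 modulators; signal is max minus min fluorescence divided by baseline after thallium stimulus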
[4] = molecular target: Potassium voltage-gated channel subfamily KQT member 1 (Homo sapiens) (UniProt P51787); assay: KCNQ1 activators by electrophysiology – IonWorks patch clamp, KCNQ1-CHO cells, orthogonal assay for KCNQ1 potentiator project, confirmation (AID 493184;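 active = current rise at least 3 SD above the untreated control mean in each of two repeat wells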); conditions: automated patch clamp current, at 10 µM; hits give high values
In short: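 Probe or stimulus: depolarizing pulse to +40 mV from -90 mV; Material: CHO cells carrying KCNQ1; Compound: one dose, 10 µM final; Signal: automated voltage clamp, amphotericin B perforated patch; Read-out basis: percent current increase versus pre-compound level; Buffer or medium: pH 7.4 external bath; Replication: duplicates.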

[5] = molecular target: Potassium voltage-gated channel subfamily E member 1 (Homo sapiens) + Potassium voltage-gated channel subfamily KQT member 1 (Homo sapiens) (UniProt P15382+P51787); assay: KCNQ1-E1 channel activation – thallium flux, CHO-K1 KCNQ1/E1 cells, selectivity assay for KCNQ1 potentiator project, confirmation (AID 493186;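 active = mean duplicate activation above the buffer control mean plus 5 SD of those controls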); conditions: FluxOR thallium flux, at 10 µM; hits give high values
In short: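 system = KCNQ1/E1-expressing stable CHO-K1 cell line | doses = single compound concentration per well | times = dye 90 min, compound 20 min, room temperature | measured by = FluxOR Tl+ flux fluorescence, kinetic read | evaluation = fluorescence rise relative to baseline, as percent of R-L3 response above buffer | controls = buffer and R-L3 | replicates = duplicate wells per compound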

Potassium voltage-gated channel subfamily E member 1 (Homo sapiens) + Potassium voltage-gated channel subfamily KQT member 1 (Homo sapiens), sequence (P51787 whole entry, looked up): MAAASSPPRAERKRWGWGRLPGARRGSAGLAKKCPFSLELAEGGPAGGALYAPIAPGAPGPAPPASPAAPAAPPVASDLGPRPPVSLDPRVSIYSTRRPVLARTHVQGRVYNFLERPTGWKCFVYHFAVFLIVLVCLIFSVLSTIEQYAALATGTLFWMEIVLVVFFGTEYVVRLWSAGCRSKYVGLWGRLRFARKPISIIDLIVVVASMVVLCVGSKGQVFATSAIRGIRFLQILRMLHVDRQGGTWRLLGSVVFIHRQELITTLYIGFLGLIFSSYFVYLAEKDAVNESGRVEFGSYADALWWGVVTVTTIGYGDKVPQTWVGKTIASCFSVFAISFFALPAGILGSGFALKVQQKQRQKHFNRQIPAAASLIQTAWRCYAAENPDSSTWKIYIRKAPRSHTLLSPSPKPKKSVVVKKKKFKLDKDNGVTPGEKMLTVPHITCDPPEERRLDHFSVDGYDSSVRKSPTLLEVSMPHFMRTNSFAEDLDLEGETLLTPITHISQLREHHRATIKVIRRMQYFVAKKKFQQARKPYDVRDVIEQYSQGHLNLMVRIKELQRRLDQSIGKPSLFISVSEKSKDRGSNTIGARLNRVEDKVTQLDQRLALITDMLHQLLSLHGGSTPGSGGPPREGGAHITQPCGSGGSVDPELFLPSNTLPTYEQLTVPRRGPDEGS
Potassium voltage-gated channel subfamily KQT member 1 (Homo sapiens), sequence (P51787 whole entry, looked up): as above
Potassium voltage-gated channel subfamily KQT member 2 (Rattus norvegicus), sequence (O88943 whole entry, looked up): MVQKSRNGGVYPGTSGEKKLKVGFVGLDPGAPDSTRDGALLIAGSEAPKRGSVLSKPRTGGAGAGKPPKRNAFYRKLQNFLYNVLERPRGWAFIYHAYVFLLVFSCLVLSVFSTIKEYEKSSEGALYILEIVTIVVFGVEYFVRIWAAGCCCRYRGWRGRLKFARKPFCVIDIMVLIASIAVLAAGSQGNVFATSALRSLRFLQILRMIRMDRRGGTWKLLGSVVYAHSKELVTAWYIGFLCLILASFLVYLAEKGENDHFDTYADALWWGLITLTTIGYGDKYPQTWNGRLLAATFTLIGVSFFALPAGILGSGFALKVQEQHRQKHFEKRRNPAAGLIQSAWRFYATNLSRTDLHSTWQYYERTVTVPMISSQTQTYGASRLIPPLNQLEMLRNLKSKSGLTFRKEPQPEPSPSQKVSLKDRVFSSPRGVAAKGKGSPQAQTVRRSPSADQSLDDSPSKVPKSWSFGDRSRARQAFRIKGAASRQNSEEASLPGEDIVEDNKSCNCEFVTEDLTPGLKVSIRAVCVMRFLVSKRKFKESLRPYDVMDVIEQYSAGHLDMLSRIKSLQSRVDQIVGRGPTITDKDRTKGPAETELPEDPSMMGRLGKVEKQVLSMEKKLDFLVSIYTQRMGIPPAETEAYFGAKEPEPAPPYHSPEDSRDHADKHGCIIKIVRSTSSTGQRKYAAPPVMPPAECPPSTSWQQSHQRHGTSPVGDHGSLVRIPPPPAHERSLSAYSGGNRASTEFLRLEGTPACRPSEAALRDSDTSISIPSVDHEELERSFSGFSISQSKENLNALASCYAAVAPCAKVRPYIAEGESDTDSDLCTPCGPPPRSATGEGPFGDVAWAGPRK

Row | Compound | activation [1] | potentiation [2] | potentiation [3] | outcome [4] | outcome [1] | outcome [2] | outcome [3] | outcome [5]
1 | CCOc1ccc(-c2c(=O)n(O)c3ccccc3[n+]2[O-])cc1 | 224% (active) | 59.5% (active) | 254% (active) | inactive | – | – | – | –
2 | CC(C)c1ccc(/C=N/n2c(COc3ccccc3)n[nH]c2=S)cc1 | 190% (active) | 512% (active) | 503% (active) | inactive | – | – | – | –
3 | CCNC(=S)N=Nc1c(O)n(Cc2ccc(Cl)cc2)c2ccccc12 | – | 37% (active) | 172% (active) | inactive | inactive | – | – | –
4 | O=C(/C=C/c1ccco1)Nc1scc(-c2ccccc2)c1C(=O)O | – | – | – | inactive | inactive | inactive | inactive | –
5 | Cc1cc(/C=C2\C(=N)N3N=C(c4ccco4)SC3=NC2=O)c(C)n1Cc1ccccc1 | – | 37% (active) | – | inactive | inactive | – | inactive | –
6 | CCOC(=O)Nc1ccc2c(c1)N(CCCN(C)C)c1ccccc1CC2 | – | – | – | inactive | inactive | inactive | inactive | –
7 | Cc1cc(C)c2ccc(C)[n+]([O-])c2c1O | – | – | – | inactive | inactive | inactive | inactive | –
8 | Cc1cc(NC(=O)CCC(=O)N(C2CC2)C(C(=O)NC(C)(C)C)c2ccccc2Cl)no1 (stereo unspecified) | – | 25.5% (active) | – | inactive | inactive | – | inactive | –
9 | COc1ccc(CN2CCCC(CNC(=O)c3ccc(F)cc3)C2)c(C)c1C (stereo unspecified) | – | – | – | inactive | inactive | inactive | inactive | –
10 | Cc1cccc(C)c1OCc1cc(C(=O)N(C)Cc2cc(C3CC3)n[nH]2)no1 | – | – | – | inactive | inactive | inactive | inactive | inactive
11 | CCOC(=O)c1cc2c(C)n(-c3ccc(C)cc3)c(C)c2ccc1=O | – | 19.5% (active) | – | inactive | inactive | – | inactive | inactive
12 | CCOC(=O)C(C(=O)OCC)C(C(=O)OCC)N1CCOCC1 (stereo unspecified) | – | – | 171% (active) | inactive | inactive | inactive | – | inactive
13 | COc1ccc(C(=O)/C=C/C(=O)N(CC(=O)NC2CCCCC2)Cc2cccs2)c(O)c1 | – | – | – | inactive | inactive | inactive | inactive | inactive
14 | Cc1cc(C)c2c(=O)n(CC(=O)Nc3ccc(Cl)cc3)sc2n1 | – | 25% (active) | – | inactive | inactive | – | inactive | inactive
15 | CC(=O)Nc1ccc(/C=N/NC(=O)c2cccc(S(=O)(=O)N3CCOCC3)c2)cc1 | – | – | – | inactive | inactive | inactive | inactive | inactive
16 | COC(=O)[C@H](C)NC(=O)Nc1cc(Cl)ccc1C | – | – | – | inactive | inactive | inactive | inactive | inactive
